Converted amounts (≈) assume the structure as drawn. The source made the active and inactive calls. The calls are words filed in the database; no cut-off is given here.
Key:
[1] = Permeability across apical side to basolateral side in human Caco2 cells at 30 uM after 4 hrs by HPLC analysis; type: ADME, cell-based; conditions: caco-2, 4 h
How it was run: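 Caco-2 monolayer used to measure apical-to-basal transfer, reported as % permeability and Papp. Terbutaline served as the positive control; n = 3.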

[2] = Kinetic aqueous solubility of the compound in 80:20 PBS/acetonitrile solution at 200 to 500 uM by HTS assay; type: physicochemical; conditions: read-out: Kinetic_solubility
[3] = Selectivity ratio of EC50 for cytotoxicity against human SH-SY5Y cells to IC50 for recombinant mouse wild-type NAMPT expressed in bacterial expression system; type: cell-based
[4] = target: Nicotinamide phosphoribosyltransferase (Mus musculus, UniProt Q99KQ4); test: Inhibition of recombinant mouse wild-type NAMPT expressed in bacterial expression system using PRPP as substrate in presence of mouse NMNAT-3 measured for 1 hr by fluorescence assay
Nicotinamide phosphoribosyltransferase, sequence (Q99KQ4 whole entry): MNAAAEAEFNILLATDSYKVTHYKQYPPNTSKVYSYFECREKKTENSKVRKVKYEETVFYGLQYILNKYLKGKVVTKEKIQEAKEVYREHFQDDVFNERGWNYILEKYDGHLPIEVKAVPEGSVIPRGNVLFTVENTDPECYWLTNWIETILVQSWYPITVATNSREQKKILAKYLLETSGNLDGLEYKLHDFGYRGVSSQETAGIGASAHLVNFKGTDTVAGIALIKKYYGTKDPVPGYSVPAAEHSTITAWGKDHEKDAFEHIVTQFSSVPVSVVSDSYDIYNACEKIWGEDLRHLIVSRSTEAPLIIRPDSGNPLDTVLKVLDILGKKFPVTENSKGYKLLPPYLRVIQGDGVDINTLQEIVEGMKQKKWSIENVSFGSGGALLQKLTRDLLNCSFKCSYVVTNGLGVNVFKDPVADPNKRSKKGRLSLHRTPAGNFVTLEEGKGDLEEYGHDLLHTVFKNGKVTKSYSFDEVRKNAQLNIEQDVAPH
How it was run: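 In vitro NAMPT enzymatic assay run as concentration-response curves, with IC50 derived from the curves. Mean ± SD of three independent experiments (n = 6).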

SH-SY5Y [5] = test: Cytotoxicity against human SH-SY5Y cells measured after 48 hrs by MTT assay; type: cell-based
[6] = Cytotoxicity against human SH-SY5Y cells assessed as cell viability at 1 uM measured after 48 hrs by MTT assay relative to control; type: cell-based; conditions: read-out: Activity
[7] = target: Nicotinamide phosphoribosyltransferase (Homo sapiens) (UniProt P43490); test: Inhibition of NAMPT in human SH-SY5Y cells assessed as reduction in NAD levels at 100 nM measured after 16 hrs by diaphorase and resazurin dye based fluorescence assay relative to control; type: cell-based
Nicotinamide phosphoribosyltransferase (Homo sapiens), sequence (P43490 whole entry, looked up): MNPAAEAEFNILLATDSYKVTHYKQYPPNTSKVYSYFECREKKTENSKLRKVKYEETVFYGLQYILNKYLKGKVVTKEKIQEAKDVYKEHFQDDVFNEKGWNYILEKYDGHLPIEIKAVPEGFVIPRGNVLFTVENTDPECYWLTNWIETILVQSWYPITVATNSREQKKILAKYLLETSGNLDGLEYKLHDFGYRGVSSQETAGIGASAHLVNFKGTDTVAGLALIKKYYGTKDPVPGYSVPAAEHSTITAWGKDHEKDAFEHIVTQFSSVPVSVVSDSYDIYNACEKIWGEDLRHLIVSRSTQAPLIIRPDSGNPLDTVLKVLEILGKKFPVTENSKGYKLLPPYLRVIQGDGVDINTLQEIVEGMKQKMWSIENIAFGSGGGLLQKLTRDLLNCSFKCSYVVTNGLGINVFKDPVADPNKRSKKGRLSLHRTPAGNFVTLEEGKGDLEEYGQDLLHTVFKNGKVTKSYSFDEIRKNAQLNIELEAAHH
How it was run: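 SH-SY5Y cells treated at 100 nM for 16 h, then NAD level reduction measured as % of control. Mean ± SD of two independent experiments (n = 6).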

[8] = Metabolic stability in human liver microsomes assessed as parent compound remaining at 50 uM […] for 60 mins by LC-ESI/MS analysis; type: ADME, Microsome; conditions: read-out: Stability
4T1 [9] = test: Antitumor activity against mouse 4T1 cells implanted in BALB/c mouse assessed as reduction in tumour volume at 10 mg/kg, ip bid for 12 days by vernier caliper method; type: functional, organism-based
How it was run: (§1)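 Tumour cells implanted in the mammary gland. Dosing began at day 14, once tumours were palpable, after randomization into vehicle and treated groups of 4 mice each. Compound given intraperitoneally at 10 mg/kg twice a day for 12 consecutive days. Data are means of two independent experiments.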

[10] = Volume of distribution in BALB/c mouse at 10 mg/kg, iv administered as single dose measured after 24 hrs by LC-ESI/MS analysis; type: ADME, organism-based; conditions: in vivo
How it was run: (§2)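 Mice given a single 10 mg/kg i.v. injection; serial blood sampling, then half-life, clearance and volume of distribution derived.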

4T1 [11] = test: Antitumor activity against mouse 4T1 cells implanted in Balb/c mouse mouse assessed as inhibition of tumor metastasis at 10 mg/kg, ip bid for 12 days measured post last dose by crystal violet staining based thioguanine clonogenic assay; type: functional, organism-based; how it was run: as §1
[12] = Toxicity in Crl:CD Sprague-Dawley rat heart assessed as hypereosinophilia at 100 mg/kg, ip administered once daily for 5 days by hematoxylin and eosin staining based microscopic analysis; type: organism-based; conditions: in vivo, 120 h
[13] = Toxicity in Crl:CD Sprague-Dawley rat retina at 100 mg/kg, ip administered once daily for 5 days by hematoxylin and eosin staining based microscopic analysis; type: organism-based; conditions: in vivo, 120 h
[14] = Metabolic stability in Wistar Han rat liver microsomes assessed as parent compound remaining at 50 uM […] for 60 mins by LC-ESI/MS analysis; type: ADME, Microsome; conditions: read-out: Stability
4T1 [15] = test: Antitumor activity against mouse 4T1 cells implanted in BALB/c mouse assessed as reduction in tumor weight at 10 mg/kg, ip bid for 12 days; type: functional, organism-based; how it was run: as §1
TK6 [16] = test: Genotoxicity in human TK6 cells assessed as induction of DNA damage up to 500 uM by GreenScreen assay; type: toxicity, cell-based
Lymphocyte [17] = test: Genotoxicity in human primary lymphocytes up to 1 mM in presence of S9 fraction by GreenScreen assay; type: toxicity, cell-based
TK6 [18] = test: Genotoxicity in human TK6 up to 1 mM in presence of S9 fraction by GreenScreen assay; type: toxicity, cell-based
[19] = Clearance in BALB/c mouse at 10 mg/kg, iv administered as single dose measured after 24 hrs by LC-ESI/MS analysis; type: ADME, organism-based; conditions: in vivo; how it was run: as §2
Lymphocyte [20] = test: Genotoxicity in human primary lymphocytes assessed as induction of DNA damage up to 500 uM by GreenScreen assay; type: toxicity, cell-based
[21] = AUC in BALB/c mouse at 10 mg/kg, iv administered as single dose measured after 24 hrs by LC-ESI/MS analysis; type: ADME, organism-based; parameters: time < 24 hr, dose 10 mg/kg, route intravenous; conditions: in vivo; how it was run: as §2
[22] = Toxicity in Crl:CD Sprague-Dawley rat heart assessed as interstitial expansion at 100 mg/kg, ip administered once daily for 5 days by hematoxylin and eosin staining based microscopic analysis; type: organism-based; conditions: in vivo, 120 h
[23] = Thermodynamic solubility of compound in water after 24 hrs by LC-UV based shake flask method; type: physicochemical; conditions: buffer
How it was run: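 Thermodynamic water solubility measured by saturation shake flask, with the concentration of the saturated solution reported.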

[24] = Half-life in BALB/c mouse at 10 mg/kg, iv administered as single dose measured after 24 hrs by LC-ESI/MS analysis; type: ADME, organism-based; conditions: in vivo; how it was run: as §2
[25] = Toxicity in Crl:CD Sprague-Dawley rat heart assessed as increase in cardiomyocytes cytoplasmic vacuolation at 100 mg/kg, ip administered once daily for 5 days by hematoxylin and eosin staining based microscopic analysis; type: organism-based; conditions: in vivo, 120 h
[26] = Toxicity in Crl:CD Sprague-Dawley rat retina at 200 mg/kg, po administered once daily for 5 days via gavage by hematoxylin and eosin staining based microscopic analysis; type: organism-based; conditions: in vivo, 120 h
[27] = Toxicity in Crl:CD Sprague-Dawley rat heart assessed as interstitial expansion at 200 mg/kg, po administered once daily for 5 days via gavage by hematoxylin and eosin staining based microscopic analysis; type: organism-based; conditions: in vivo, 120 h
[28] = Toxicity in Crl:CD Sprague-Dawley rat heart assessed as increase in cardiomyocytes cytoplasmic vacuolation at 200 mg/kg, po administered once daily for 5 days via gavage by hematoxylin and eosin staining based microscopic analysis; type: organism-based; conditions: in vivo, 120 h
[29] = Toxicity in Crl:CD Sprague-Dawley rat heart assessed as hypereosinophilia at 200 mg/kg, po administered once daily via gavage for 5 days by hematoxylin and eosin staining based microscopic analysis; type: organism-based; conditions: in vivo, 120 h
[30] = Half-life in human; type: ADME
SH-SY5Y [31] = test: Cytotoxicity against human SH-SY5Y cells assessed as cell viability at 10 uM measured after 48 hrs by MTT assay relative to control; type: functional; conditions: read-out: Activity
[32] = Kinetic aqueous solubility of the compound in 80:20 PBS/acetonitrile solution at 200 uM by HTS assay; type: physicochemical; conditions: buffer

Row | Structure (SMILES) | solubility kinetic [2] [µM] | IC50 [4] [nM] | EC50 (SH-SY5Y [5]) [nM] | viability at 48 h, 1 µM [6] [%] | other results
1 | O=C(NCCCCCCCn1cc(-c2cccnc2)nn1)c1ccccc1-n1cc(CN2CCC(O)CC2)nn1 | 200 to 500 (≈ 109 to 272 µg/mL) | 41.8 | > 10000 | 91.7 | permeability [1]: < 1%; Selectivity ratio [3]: 200; inhibition [7]: 30%
2 | O=C(NCCCCCCCn1cc(-c2cccnc2)nn1)c1ccccc1-n1ccnn1 | 200 to 500 (≈ 86.1 to 215 µg/mL) | 3.4 | 35.4 | 10.5 | remaining at 1 h, 50 µM [8]: 94%; Activity (4T1 [9]): Active; Vd [10]: 31.3 L/kg; inhibition (4T1 [11]): Active; Activity [12]: Non-Toxic; permeability [1]: 10.6%; Activity [13]: Non-Toxic; remaining at 1 h, 50 µM [14]: 70%; Activity (4T1 [15]): Active; Activity (TK6 [16]): Non-Toxic; Activity (Lymphocyte [17]): Non-Toxic; Activity (TK6 [18]): Non-Toxic; clearance [19]: 103 mL/min/kg; Activity (Lymphocyte [20]): Non-Toxic; AUC at 24 h [21]: 1620 ng·h/mL; Activity [22]: Non-Toxic; Therm_solubility [23]: Soluble; half-life [24]: 211 min; Activity [25]: Non-Toxic
3 | O=C(NCCCCCCCn1cc(-c2cccnc2)nn1)c1ccccc1-c1c[nH]nn1 |  | 42.5 | 86.5 | 23.5 | 
4 | CN(C)Cc1cn(-c2ccccc2C(=O)NCCCCCCCn2cc(-c3cccnc3)nn2)nn1 | 200 to 500 (≈ 97.5 to 244 µg/mL) | 42.4 | 285 | 86.6 | 
5 | O=C(O)c1ccccc1-c1ccccc1C(=O)NCCCCCCCn1cc(-c2cccnc2)nn1 |  | 38.5 | > 500 | 80.9 | 
6 | CC(C)(C)NCC(O)c1cc(O)cc(O)c1 (centres undefined) [TERBUTALINE] |  |  |  |  | permeability [1]: 52.7%
7 | O=C(NCCCCCCCn1cc(-c2cccnc2)nn1)c1ccccc1-n1cc(CN2CCOCC2)nn1 | 200 to 500 (≈ 106 to 265 µg/mL) | 49.6 | > 500 | 30 | 
8 | O=C(O)c1ccc(-c2ccccc2C(=O)NCCCCCCCn2cc(-c3cccnc3)nn2)cc1 |  | > 500 | 224 | 22.5 | 
9 | N#CN=C(NCCCCCCOc1ccc(Cl)cc1)Nc1ccncc1 [CHS-828] |  |  |  |  | Activity [26]: Non-Toxic; Activity (4T1 [9]): Active; inhibition (4T1 [11]): Active; Activity [27]: Non-Toxic; Activity (4T1 [15]): Active; Activity [28]: Non-Toxic; Activity [29]: Non-Toxic; half-life [30]: 126 min
10 | O=C(NCCCCCCCn1cc(-c2cccnc2)nn1)c1ccccc1-n1cc(CN2CCCC2)nn1 | 200 to 500 (≈ 103 to 257 µg/mL) | 25.4 | > 10000 | 88.9 | viability at 10 µM (SH-SY5Y [31]): 61.9%
11 | CCOC(=O)C1CCN(Cc2cn(-c3ccccc3C(=O)NCCCCCCCn3cc(-c4cccnc4)nn3)nn2)CC1 | 200 to 500 (≈ 120 to 300 µg/mL) | 20.6 | 61.5 | 14.1 | 
12 | O=C(O)c1cccc(-c2ccccc2C(=O)NCCCCCCCn2cc(-c3cccnc3)nn2)c1 |  | > 500 | > 500 | 78.4 | 
13 | NC(=O)c1ccccc1-c1ccccc1C(=O)NCCCCCCCn1cc(-c2cccnc2)nn1 |  | 87.9 | 289 | 65.7 | 
14 | CC(C)N1CCN(Cc2cn(-c3ccccc3C(=O)NCCCCCCCn3cc(-c4cccnc4)nn3)nn2)CC1 | 200 to 500 (≈ 114 to 285 µg/mL) | 24.7 | > 10000 | 80.2 | viability at 10 µM (SH-SY5Y [31]): 64.1%
15 | O=C(NCCCCCCCn1cc(-c2cccnc2)nn1)c1ccccc1-n1cc(CN2CCCCC2)nn1 | 200 to 500 (≈ 106 to 264 µg/mL) | 17.1 | > 500 | 15.9 | 
16 | O=C(/C=C/c1cccnc1)NCCCCC1CCN(C(=O)c2ccccc2)CC1 [DAPORINAD] |  |  | 2.5 | 9.7 | Activity [12]: Toxic; permeability [1]: 20.5%; Activity [13]: Non-Toxic; Kinetic_solubility [32]: Soluble; Activity [22]: Non-Toxic; Activity [25]: Toxic
17 | O=C(NCCCCCCCn1cc(-c2cccnc2)nn1)c1ccccc1-n1cc(CN(CCO)CCO)nn1 | 200 to 500 (≈ 110 to 274 µg/mL) | 73.8 | > 500 | 37.8 | 
18 | O=C(NCCCCCCCn1cc(-c2cccnc2)nn1)c1ccccc1-c1cccnc1 |  | 28.5 | 36.5 | 15.1 | 
19 | O=C(NCCCCCCCn1cc(-c2ccc[n+]([O-])c2)nn1)c1ccccc1-c1ccccc1 |  | > 500 |  | 103 | 
20 | CN1CCN(Cc2cn(-c3ccccc3C(=O)NCCCCCCCn3cc(-c4cccnc4)nn3)nn2)CC1 | 200 to 500 (≈ 109 to 271 µg/mL) | 13.6 | > 10000 | 87.7 | permeability [1]: < 1%; Selectivity ratio [3]: 200; inhibition [7]: inactive
